Key:
[1] = biological target: T1, Serine/threonine-protein kinase B-raf (Homo sapiens, UniProt P15056, V600E); assay: Inhibition of B-Raf V600E mutant
Summary of the method: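 Enzymatic IC50 determined in vitro against purified V600E BRAF.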

[2] = biological target: T1, Serine/threonine-protein kinase B-raf; assay: Inhibition of BRAF V600E mutant-mediated ERK phosphorylation in human WM266.4 cells; type: cell-based
Summary of the method: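 Cellular IC50 for inhibition of phosphoERK formation.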

[3] = Growth inhibition of human WM266.4 cells expressing BRAF V600E mutant after 5 days by SRB assay; type: functional; conditions: WM 266-4, 120 h
Summary of the method: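 Antiproliferative SRB assay in WM266.4 (BRAF mutant), WM1361 (NRAS mutant) and D24 (BRAF/NRAS wild-type) melanoma cells, with GI50 derived from the assay.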

[4] = Cmax in BALB/cAnNCrl mouse at 10 mg/kg, po; conditions: in vivo
[5] = Tmax in BALB/cAnNCrl mouse at 10 mg/kg, po; conditions: in vivo
[6] = Oral bioavailability in BALB/cAnNCrl mouse at 10 mg/kg; conditions: in vivo
[7] = Half life in BALB/cAnNCrl mouse at 10 mg/kg, po; conditions: in vivo
[8] = Ratio of Cmax in BALB/cAnNCrl mouse to GI50 for human WM266.4 cells

T1 sequence (P15056 2-766 V600E limits assumed): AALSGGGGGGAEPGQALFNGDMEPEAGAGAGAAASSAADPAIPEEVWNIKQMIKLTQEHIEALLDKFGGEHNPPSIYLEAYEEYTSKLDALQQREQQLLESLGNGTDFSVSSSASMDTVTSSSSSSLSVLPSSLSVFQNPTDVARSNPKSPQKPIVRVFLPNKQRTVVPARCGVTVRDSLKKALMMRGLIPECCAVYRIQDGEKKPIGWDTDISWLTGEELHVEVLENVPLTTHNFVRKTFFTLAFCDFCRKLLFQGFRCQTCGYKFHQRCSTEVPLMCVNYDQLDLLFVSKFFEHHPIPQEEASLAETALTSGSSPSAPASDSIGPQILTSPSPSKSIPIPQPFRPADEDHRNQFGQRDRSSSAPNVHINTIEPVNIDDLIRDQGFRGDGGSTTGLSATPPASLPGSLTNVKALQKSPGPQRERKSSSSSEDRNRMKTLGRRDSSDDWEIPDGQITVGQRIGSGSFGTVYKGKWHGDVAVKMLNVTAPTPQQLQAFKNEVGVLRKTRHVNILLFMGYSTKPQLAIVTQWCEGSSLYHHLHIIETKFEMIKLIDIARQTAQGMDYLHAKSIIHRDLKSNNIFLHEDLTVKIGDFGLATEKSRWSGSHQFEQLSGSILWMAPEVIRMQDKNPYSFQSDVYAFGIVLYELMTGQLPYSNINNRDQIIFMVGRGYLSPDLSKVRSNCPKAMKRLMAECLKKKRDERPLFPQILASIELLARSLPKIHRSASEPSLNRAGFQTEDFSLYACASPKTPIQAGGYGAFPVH

Row | SMILES | IC50 [1] [nM] | IC50 [2] [nM] | GI50 [3] [nM] | Cmax [4] [µM] | Tmax [5] [h] | bioavailability [6] [%] | half-life [7] [h] | Ratio [8]
1 | Cc1nc2c(Oc3ccc(NC(=O)Nc4cc(C(F)(F)F)ccc4F)c4ccccc34)ccnc2[nH]c1=O | 4 | 62 | 36 | 0.316 | 3 | 4 | – | –
2 | Cc1ccc(-n2nc(C(C)(C)C)cc2NC(=O)Nc2ccc(Oc3ccnc4[nH]c(S)nc34)cc2F)cc1 | 310 | 55 | 154 | 11.7 | 3 | 13 | 3.3 | 76
3 | Cc1ccc(-n2nc(C(C)(C)C)cc2NC(=O)Nc2ccc(Oc3ccnc4[nH]c(=O)cnc34)cc2)cc1 | – | 96 | 62 | 31.9 | 0.5 | 17 | 6.3 | 510
4 | Cc1ccc(-n2nc(C(C)(C)C)cc2NC(=O)Nc2ccc(Oc3ccnc4[nH]c(=O)c(=O)[nH]c34)cc2F)cc1 | 90 | 75 | 79 | 5.54 | 3 | 1 | 5.4 | 70
5 | Cc1ccc(-n2nc(C(C)(C)C)cc2NC(=O)Nc2ccc(Oc3ccnc4[nH]c(=O)cnc34)cc2F)cc1 | – | 24 | 15 | 33.6 | 3 | 24 | 5.9 | 2240
6 | CC(C)(C)c1cc(NC(=O)Nc2cccc(Oc3ccnc4[nH]c(=O)cnc34)c2)n(-c2ccccc2)n1 | 58 | 280 | 170 | 29.5 | 0.5 | 6 | 1.4 | 170
7 | O=C1CNc2nccc(Oc3ccc(NC(=O)Nc4cc(C(F)(F)F)ccc4F)cc3)c2N1 | 54 | 3500 | 1690 | – | – | – | – | –
8 | CSc1cc(Oc2ccnc3ncc(=O)[nH]c23)ccc1NC(=O)Nc1cc(C(C)(C)C)nn1-c1ccccc1 | 450 | 101 | 27 | – | – | – | – | –
9 | Cc1nc2c(Oc3cccc(NC(=O)c4cccc(C(C)(C)C)c4)c3)ccnc2[nH]c1=O | 10 | 1430 | 890 | – | – | – | – | –
10 | O=C(Nc1ccc(Oc2ccnc3[nH]nnc23)cc1F)Nc1cc(C(F)(F)F)ccc1F | 69 | 24000 | 39000 | – | – | – | – | –
11 | O=C(Nc1ccc(Oc2ccnc3nc(N4CCOCC4)cnc23)cc1F)Nc1cc(C(F)(F)F)ccc1F | 97 | 3800 | 1120 | – | – | – | – | –
12 | Nc1nc2nccc(Oc3ccc(NC(=O)Nc4cc(C(F)(F)F)ccc4F)c(F)c3)c2[nH]c1=O | 168 | 9900 | 6500 | – | – | – | – | –
13 | Cc1ccc(-n2nc(C(C)(C)C)cc2NC(=O)Nc2cccc(Oc3ccnc4[nH]c(=O)c(C)nc34)c2)cc1 | 132 | 69 | 69 | – | – | – | – | –
14 | Cc1ccc(-n2nc(C(C)(C)C)cc2NC(=O)Nc2ccc(Oc3ccnc4nc(N)c(=O)[nH]c34)cc2F)cc1 | 222 | 70 | 128 | – | – | – | – | –
15 | Cc1nc2c(Oc3ccc(NC(=O)Nc4cc(C(F)(F)F)ccc4F)c(F)c3)ccnc2[nH]c1=O | 3 | 590 | 850 | – | – | – | – | –
16 | CN(C)c1nc2c(Oc3ccc(NC(=O)Nc4cc(C(C)(C)C)nn4-c4ccccc4)c(F)c3)ccnc2[nH]1 | 1670 | 1700 | 574 | – | – | – | – | –
17 | O=C(Nc1ccc(Oc2ccnc3[nH]c(=O)c(=O)[nH]c23)cc1F)Nc1cc(C(F)(F)F)ccc1F | 5 | 600 | 1450 | – | – | – | – | –
18 | Cc1ccc(-n2nc(C(C)(C)C)cc2NC(=O)Nc2ccc(Oc3ccnc4[nH]c(=O)c(N)nc34)c3ccccc23)cc1 | 150 | 7 | 77 | – | – | – | – | –

Row | SMILES | IC50 [1] [nM] | IC50 [2] [nM] | GI50 [3] [nM] | Cmax [4] [µM] | Tmax [5] [h] | bioavailability [6] [%] | half-life [7] [h] | Ratio [8]
19 | Cc1nc2c(Oc3ccc(NC(=O)Nc4cc(C(C)(C)C)nn4-c4ccccc4)c4ccccc34)ccnc2[nH]c1=O | 67 | 8 | 57 | – | – | – | – | –
20 | Cc1nc2nccc(Oc3ccc(NC(=O)Nc4cc(C(C)(C)C)nn4-c4ccccc4)c4ccccc34)c2[nH]c1=O | 3000 | 141 | 95 | – | – | – | – | –
21 | Cc1ccc(-n2nc(C(C)(C)C)cc2NC(=O)Nc2ccc(Oc3ccnc4ncc(=O)[nH]c34)cc2)cc1 | 2290 | 634 | 670 | – | – | – | – | –
22 | O=C(Nc1cccc(Oc2ccnc3[nH]c(=O)cnc23)c1)c1cccc(OC(F)(F)F)c1 | 21 | 4000 | 9900 | – | – | – | – | –
23 | CN1CCN(c2cnc3c(Oc4ccc(NC(=O)Nc5cc(C(C)(C)C)nn5-c5ccccc5)c(F)c4)ccnc3n2)CC1 | 4100 | 750 | 417 | – | – | – | – | –
24 | CC(C)(C)c1cc(NC(=O)Nc2ccc(Oc3ccnc4[nH]c(=O)cnc34)c3ccccc23)n(-c2ccccc2)n1 | 77 | 8 | 105 | 14.2 | 0.25 | 7 | 1.7 | 130
25 | CSc1cc(Oc2ccnc3[nH]c(=O)cnc23)ccc1NC(=O)Nc1cc(C(C)(C)C)nn1-c1ccc(C)cc1 | 19 | 5 | 1 | 101 | 3 | 71 | 7.9 | 101200
26 | CSc1cc(Oc2ccnc3[nH]c(=O)cnc23)ccc1NC(=O)Nc1cc(C(F)(F)F)ccc1F | 4 | 195 | 96 | – | – | – | – | –
27 | Nc1nc2nccc(Oc3ccc(NC(=O)Nc4cc(C(F)(F)F)ccc4F)c4ccccc34)c2[nH]c1=O | 43 | 229 | 204 | – | – | – | – | –
28 | CC(C)(C)c1cc(NC(=O)Nc2cccc(Oc3ccnc4ncc(=O)[nH]c34)c2)n(-c2ccccc2)n1 | 640 | 1700 | 1600 | – | – | – | – | –
29 | CN(C)c1cnc2c(Oc3ccc(NC(=O)Nc4cc(C(F)(F)F)ccc4F)c(F)c3)ccnc2n1 | 220 | 20000 | 55000 | – | – | – | – | –
30 | CSc1cc(Oc2ccnc3[nH]c(=O)c(C)nc23)ccc1NC(=O)Nc1cc(C(F)(F)F)ccc1F | 2 | 97 | 225 | – | – | – | – | –
31 | Cc1nc2nccc(Oc3ccc(NC(=O)Nc4cc(C(F)(F)F)ccc4F)c(F)c3)c2[nH]c1=O | 258 | 20000 | 2700 | – | – | – | – | –
32 | Cc1ccc(-n2nc(C(C)(C)C)cc2NC(=O)Nc2cccc(Oc3ccnc4ncc(=O)[nH]c34)c2)cc1 | 580 | 780 | 345 | – | – | – | – | –
33 | O=C(Nc1cccc(Oc2ccnc3ncc(=O)[nH]c23)c1)c1cccc(OC(F)(F)F)c1 | 306 | 37000 | 6800 | – | – | – | – | –
34 | O=C(Nc1ccc(Cl)c(C(F)(F)F)c1)Nc1ccc(Oc2ccnc3[nH]c(=O)cnc23)cc1F | 6 | 660 | 1300 | – | – | – | – | –
35 | Cc1nc2nccc(Oc3ccc(NC(=O)Nc4cc(C(C)(C)C)nn4-c4ccccc4)c(F)c3)c2[nH]c1=O | 8500 | 390 | 430 | – | – | – | – | –
36 | Cc1nc2nccc(Oc3ccc(NC(=O)Nc4cc(C(F)(F)F)ccc4F)c4ccccc34)c2[nH]c1=O | 108 | 3400 | 8500 | – | – | – | – | –
